Data published in paper PMC7237122 (OncoTargets and therapy, 2020).

Tests used:
SMMC-7721 cells [1] = assay: MTT analysis of SMMC-7721 cells; assay type: cell-based
Procedure, shortened: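 SMMC-7721 cells (Shanghai Institute of Cell Biology) were incubated with test extract or compounds, and growth was read by MTT. Mean ± standard error; ANOVA, P<0.05.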

ALT and AST = assay: H22-tumor-bearing mice: liver function; assay type: in vivo; settings: blood of H22-tumor-bearing mice, compared with model group
Procedure, shortened: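 H22 ascites cells were injected into male Kunming mice; tumors of 100~150 mm3 at 7 days were randomised (10~12/group) against saline model and uninoculated normal groups. Test agents were given daily for 8 days (ip 100 mg/kg; po 400 or 720 mg/kg). After a 16 h fast, blood was taken from the eyes for ALT and AST. Mean ± standard error; ANOVA.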

H22-tumor-bearing mice [2] = assay: H22-tumor-bearing mice: tumor size, tumor weight, HE staining; assay type: in vivo; settings: for tumor inhibition rate (TIR), tumor weight: 5-Fu ip 200 mg/kg twice a week, SOLB ip 100 mg/kg once daily, 8 days; for tumor size: H22-tumor-bearing mice, compared with model group
Procedure, shortened: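 In H22-inoculated male Kunming mice (tumors 100~150 mm3, randomised 10~12/group), treatment ran 8 days (daily test agents; 5-Fu twice weekly). Tumor size was measured by Vernier calipers. Tumors were excised after a 16 h fast and ether euthanasia. Inhibition rate was taken from mean tumor indices of drug versus model groups. Tissue was fixed overnight in 4% buffered paraformaldehyde for HE. Mean ± standard error; ANOVA.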

IL-6 = assay: H22-tumor-bearing mice: IL-6 ELISA of serum and tumor; assay type: in vivo; settings: for IL-6 concentration, tumor ELISA: tumor tissue, compared with model group
Procedure, shortened: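 Male Kunming mice (20~22 g) bearing H22 tumors (100~150 mm3 at day 7, 10~12/group) were dosed 8 days: test agents ip 100 mg/kg or po 400/720 mg/kg daily, or 5-Fu ip 200 mg/kg twice weekly. Mice were fasted 16 h and ether-euthanised. IL-6 was measured by ELISA in eye-collected blood and in liquid-nitrogen-frozen tumor tissue. Mean ± standard error; ANOVA.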

[3] = system: JAK2, Tyr705-p-STAT3, Ser725-p-STAT3; assay: H22-tumor-bearing mice: Western blotting of tumor tissue; assay type: in vivo; settings: compared with model group
H22-tumor-bearing mice [4] = assay: H22-tumor-bearing mice: tolerability; assay type: in vivo; settings: for mice analyzed / mice in group: 5-Fu ip 200 mg/kg twice a week, SOLB ip 100 mg/kg once daily, 8 days
Procedure, shortened: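 Animals bearing 7-day H22 tumors (male Kunming, 10~12/group) were treated once daily 09:00–10:00 for 8 days (test agents ip or po); 5-Fu ip 200 mg/kg was given twice weekly. Appearance and behaviour were observed, and diarrhea, irritation and emaciation were recorded. Body weight was followed over therapy. Liver was fixed overnight in 4% buffered paraformaldehyde for HE.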

SMMC-7721 cells [5] = assay: Hochest apoptosis test in SMMC-7721 cells; assay type: cell-based; settings: concentration not given
Procedure, shortened: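 Apoptosis in SMMC-7721 cells exposed to test extract or compounds was assessed by Hoechst staining per kit instructions. Mean ± standard error; ANOVA.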

## O=C1C[C@@H](c2ccc(O[C@@H]3O[C@H](CO)[C@@H](O)[C@H](O)[C@H]3O)cc2)Oc2cc(O)ccc21 [LIQ, liquiritin]
SMMC-7721 cells [1]
  growth of SMMC-7721 cells (MTT): no obvious effects

## OC[C@H]1O[C@@H](O[C@@H]2OC=C[C@H]3[C@H](O)[C@@H]4O[C@]4(CO)[C@@H]23)[C@H](O)[C@@H](O)[C@@H]1O [CAT, catalpol]
SMMC-7721 cells [1]
  growth of SMMC-7721 cells (MTT): no obvious effects

## O=c1[nH]cc(F)c(=O)[nH]1 [5-Fu, 5-fluorouracil]
ALT and AST
  liver function: ALT and AST levels: the best
H22-tumor-bearing mice [2]
  tumor inhibition rate (TIR), tumor weight: 91.94%
  tumor size: the smallest
H22-tumor-bearing mice [2]; chromatin condensation and nuclear shrinkage, compared to model group
  HE staining of tumor tissue: good
IL-6
  IL-6 concentration, serum ELISA: increasing not decreasing IL-6
  IL-6 concentration, tumor ELISA: higher than the model group
[3]
  protein expressions of JAK2, Tyr705-p-STAT3, Ser725-p-STAT3 (Western): could inhibit protein expressions of JAK2, Tyr705-p-STAT3, and Ser725-p-STAT3
H22-tumor-bearing mice [4]
  mice analyzed / mice in group: 10/12
H22-tumor-bearing mice [4]; therapeutic period
  appearance and behavior (adverse reactions): diarrhea and alopecia, their appetite was poor
  weights of mice: steadily increased during the therapeutic period except in the 5-Fu group

## O=C(O)/C=C/c1ccc(O)c(O)c1 [CAF, caffeic acid]
SMMC-7721 cells [1]
  growth of SMMC-7721 cells (MTT): no obvious effects

## COc1cc2c(c(OC)c1OC)-c1c(cc3c(c1OC)OCO3)CC(C)C(C)C2 (stereo not shown) [SCHB, schisandrin B]
SMMC-7721 cells [1]
  growth of SMMC-7721 cells (MTT): could inhibit the growth of SMMC-7721 cells in a dose-dependent manner

## deoxyschizandrin
SMMC-7721 cells [1]
  growth of SMMC-7721 cells (MTT): could inhibit the growth of SMMC-7721 cells in a dose-dependent manner
SMMC-7721 cells [5]
  effect on apoptosis (Hochest), pure compounds: not good

## COc1cc2c(c(OC)c1OC)-c1c(cc3c(c1OC)OCO3)C[C@H](C)[C@@](C)(O)C2 [SOLB, schisandrol B]
SMMC-7721 cells [1]
  growth of SMMC-7721 cells (MTT): could inhibit the growth of SMMC-7721 cells in a dose-dependent manner
ALT and AST
  liver function: ALT and AST levels: effective
H22-tumor-bearing mice [2]
  tumor inhibition rate (TIR), tumor weight: 34.98%
  tumor size: effective but not better than 5-Fu
SMMC-7721 cells [5]
  effect on apoptosis (Hochest), pure compounds: an active ingredient of DWYG extract
IL-6
  IL-6 concentration, serum ELISA: less than 5-Fu but more than DWYG extract
  IL-6 concentration, tumor ELISA: less than in the model group
[3]
  protein expressions of JAK2, Tyr705-p-STAT3, Ser725-p-STAT3 (Western): could inhibit protein expressions of JAK2, Tyr705-p-STAT3, and Ser725-p-STAT3
H22-tumor-bearing mice [4]
  mice analyzed / mice in group: 12/12

## O=C(/C=C/c1ccc(O)c(O)c1)O[C@@H]1C[C@](O)(C(=O)O)C[C@@H](O)[C@H]1O [CHL, chlorogenic acid]
SMMC-7721 cells [1]
  growth of SMMC-7721 cells (MTT): no obvious effects

## demethoxycurcumin
SMMC-7721 cells [1]
  growth of SMMC-7721 cells (MTT): could inhibit the growth of SMMC-7721 cells in a dose-dependent manner

## O=C(/C=C/c1ccc(O)cc1)CC(=O)/C=C/c1ccc(O)cc1 [BIS, bisdemethoxycurcumin]
SMMC-7721 cells [1]
  growth of SMMC-7721 cells (MTT): could inhibit the growth of SMMC-7721 cells in a dose-dependent manner

## schisandrol A [SOLA]
SMMC-7721 cells [5]
  effect on apoptosis (Hochest), pure compounds: not good

## schisantherin A [SINA]
SMMC-7721 cells [1]
  growth of SMMC-7721 cells (MTT): could inhibit the growth of SMMC-7721 cells in a dose-dependent manner

## COc1cc(/C=C/C(=O)CC(=O)/C=C/c2ccc(O)c(OC)c2)ccc1O [CUR, curcumin]
SMMC-7721 cells [1]
  growth of SMMC-7721 cells (MTT): could inhibit the growth of SMMC-7721 cells in a dose-dependent manner
